Screens from PubChem.
UHRF1 MBD2 ctr: blocks human UHRF1 binding to methylated DNA. Q96T88. UHRF1 binding to methylated oligo, TR-FRET. inhibition, % at 4.4 µM. 370,000 tested, 0.75% active. AID 687016; in the data active means inhibition above about 21%;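 further: UHRF1 SRA domain binding a hemimethylated CpG hairpin DNA probe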
NS3 helicase inh: HCV NS3 helicase inhibition; NS3 helicase DNA unwinding, Cy5 molecular beacon fluorescence; inhibition, % at 10.9 µM; 290,000 tested, 0.56% active; AID 1800;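 active means inhibition above the mean of all tested compounds plus 3 SD, set per campaign, cut at about 35% in these data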
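System: HCV NS3 helicase fragment; control set: DMSO and thioflavine S; technique: Cy5 fluorescence at 0 and 60 min, beacon hairpin quenching; reagent: beacon DNA duplex substrate plus ATP; replicates: singlicate; schedule: 1 h reaction at 25 °C, ATP-initiated; medium: MOPS buffer pH 6.5 with MgCl2, DTT, Tween20, BSA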
DNMT1 inh: inhibitors of human DNMT1; 360,000 tested, 0.83% active; DNMT1 molecular beacon, Hinp1I cleavage, fluorescence; inhibition (reported as % activation of signal), % at 10 µM; AID 588458; in the data active means inhibition above about 50%
Pemphigus Ab inh: blocks pemphigus antibody binding to human desmoglein-3 | P32926 | DSG3-coupled beads, scFv-anti-DSG3-GFP binding, flow cytometry; hits give low values | binding (percent of control), % at 10 µM | 310,000 tested, 0.48% active | AID 588358;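 active means binding more than 3 SD below its plate's average and above zero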;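 further: hits lower antibody fragment binding to DSG3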
SUMO1-SIM PPI: SUMO1-SIM interaction modulation. P63165. SUMO1 binding to a labelled peptide, TR-FRET, 1 h. inhibition, % at 20 µM. 360,000 tested, 0.33% active; in the data active means inhibition above about 37%
Target sequence (P63165 whole entry, looked up): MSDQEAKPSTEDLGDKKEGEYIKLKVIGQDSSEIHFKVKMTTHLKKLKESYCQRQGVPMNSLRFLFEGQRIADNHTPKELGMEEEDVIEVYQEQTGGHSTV
MBD2 DNA inh: MBD2-methylated oligo binding inhibition; Q9UBB5; 370,000 tested, 0.31% active; TR-FRET, MBD2 binding to methylated oligonucleotide; inhibition, % at 4.4 µM; in the data active means inhibition above about 13%
Target sequence (Q9UBB5 whole entry, looked up): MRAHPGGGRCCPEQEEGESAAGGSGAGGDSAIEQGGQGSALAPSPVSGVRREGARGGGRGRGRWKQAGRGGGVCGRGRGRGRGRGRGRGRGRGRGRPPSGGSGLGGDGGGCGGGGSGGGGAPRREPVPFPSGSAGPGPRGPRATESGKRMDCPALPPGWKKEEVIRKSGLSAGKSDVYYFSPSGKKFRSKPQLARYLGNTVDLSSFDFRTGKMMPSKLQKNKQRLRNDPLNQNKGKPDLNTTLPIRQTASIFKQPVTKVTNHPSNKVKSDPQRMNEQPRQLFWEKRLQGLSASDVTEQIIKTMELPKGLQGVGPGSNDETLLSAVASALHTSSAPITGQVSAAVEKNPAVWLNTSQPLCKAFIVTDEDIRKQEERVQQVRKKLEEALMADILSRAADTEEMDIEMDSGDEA
Each line names hits and unclear results; the compound was inactive in the other large screens; ! = not active in a repeat. Compounds with a hit are over-represented: about 2.5% of the library has one in this group of screens.

Cc1ccc(NC(=O)c2cc([N+](=O)[O-])ccc2NCc2cccnc2)cc1Cl	none
CN1N=C(c2ccc(Cl)cc2)CC(c2ccc(Cl)cc2)C1=O (stereo not given)	UHRF1 MBD2 ctr 22
Cc1ccc(CN2C(=O)N/C(=C/c3ccc(-c4ccc(C(=O)O)cc4)o3)C2=O)cc1	SUMO1-SIM PPI 38.5
CCCCCCCCNS(=O)(=O)CCNCCc1ccccc1	none (no result: NS3 helicase inh)
Cc1nc(SCC(=O)c2c[nH]c3ccccc23)n[nH]1	none
O=C(CCC(=O)N1CCN(S(=O)(=O)c2cccc(F)c2)CC1)c1cccs1	none
Cn1nccc1C(=O)Nc1ccc2c(c1)OCCO2	none
CCC(=O)c1cc2c(C)cc(=O)oc2c(C)c1O	Pemphigus Ab inh 51.2
COc1ccc(NS(=O)(=O)c2cccc(C(=O)N/N=C/c3ccc(O)cc3)c2)cc1	SUMO1-SIM PPI 62.5
FC(F)(F)c1ccccc1NC(=S)NC1CCN(Cc2ccccc2)CC1	UHRF1 MBD2 ctr 37
COc1ccc(NC(=O)c2ccc(CNc3c(NC4CCCCC4)c(=O)c3=O)cc2)c(OC)c1	Pemphigus Ab inh -2.5!
CCOc1ccccc1/C=C/c1onc(C)c1S(=O)(=O)N1CCC(C(=O)N(CC)CC)CC1	MBD2 DNA inh 13.4
O=c1c2c([N+](=O)[O-])cc([N+](=O)[O-])cc2sn1Cc1ccccc1	Pemphigus Ab inh 37
CO[C@@]1(NC(=O)CSCC#N)C(=O)N2C(C(=O)O)=C(CSc3nnnn3C)CS[C@@H]21	UHRF1 MBD2 ctr 44, DNMT1 inh 66
Cc1cccc(C)c1NC(=O)c1c[nH]c2ccccc12	none
COc1ccc(NS(=O)(=O)c2cccc(C(=O)NN=Cc3ccc(O)c(OC)c3)c2)cc1	SUMO1-SIM PPI 63.4 (no result: NS3 helicase inh)
COc1ccc(C2C(C(=O)c3ccc(C)o3)=C(O)C(=O)N2Cc2ccco2)cc1OC (stereo not given)	none
COc1ccc(OC)c2sc(NC(=O)c3ccc(S(=O)(=O)N4CCOCC4)cc3)nc12	Pemphigus Ab inh -17
CC(=O)NN1C(=O)c2ccccc2NC1c1ccccc1F (stereo not given)	UHRF1 MBD2 ctr 62.8
CCCN1C(=O)/C(=c2\sc3nc(=O)c(Cc4ccc(C)cc4)nn3c2=O)c2ccccc21	Pemphigus Ab inh 67.7
Cc1cccc2cc(COC(=O)c3cccc([N+](=O)[O-])c3)c(=O)[nH]c12	none (no result: UHRF1 MBD2 ctr, DNMT1 inh, Pemphigus Ab inh, SUMO1-SIM PPI, MBD2 DNA inh)
COc1ccc(C)c2sc(NNC(=O)COc3ccccc3)nc12	none (no result: UHRF1 MBD2 ctr, DNMT1 inh, Pemphigus Ab inh, SUMO1-SIM PPI, MBD2 DNA inh)
Cn1c(C(=O)NCCCN2CCOCC2)cc2c(=O)n(C)c3ccccc3c21	Pemphigus Ab inh 83
Cc1c(-n2c(O)c(C3=c4ccccc4=NC3=O)sc2=O)c(=O)n(-c2ccccc2)n1C	none
O=C(Cc1ccccc1)Nc1ccccc1Sc1ccccc1	none
CC(=O)NC1=NC(=O)/C(=C/c2cc(C)n(-c3cccc(C(=O)O)c3)c2C)S1	UHRF1 MBD2 ctr 45, DNMT1 inh 93 (no result: Pemphigus Ab inh)
Cc1ccc(CC2C(=O)N(c3ccccc3)C(=O)C2C)cc1 (stereo not given)	none
CCC(C(=O)N/N=C(\C)c1cccnc1)c1ccccc1 (stereo not given)	none
Cc1nc2ccc(NC(=O)c3ccc(S(=O)(=O)N4CCOCC4)cc3)cc2s1	Pemphigus Ab inh 81
O=C(O)c1cccc2c1-c1ccc(Cl)cc1C2=O	none (no result: NS3 helicase inh)
O=C(C1=C(O)C(=O)N(Cc2ccco2)C1c1cccc([N+](=O)[O-])c1)c1ccco1 (stereo not given)	none
CC(=O)c1ccc(NC(=O)c2ccc(C)c(S(=O)(=O)N3CCOCC3)c2)cc1	Pemphigus Ab inh 67
Cn1nc(CC(=O)Nc2ccc(N3CCN(C(=O)OC(C)(C)C)CC3)cc2)c2ccccc2c1=O	Pemphigus Ab inh 86
O=C(NCc1ccco1)C1CCCCC1	none
COc1ccc(NC(=O)c2ccc3c(c2)C(=O)N(Cc2cccnc2)C3=O)cc1	Pemphigus Ab inh 70
O=C(COc1c(F)c(F)cc(F)c1F)NNC(=O)CC1CCS(=O)(=O)C1 (stereo not given)	none (no result: NS3 helicase inh)
COc1cc(C(=O)N2CCN(S(=O)(=O)c3cccc(F)c3)CC2)ccc1OCC(=O)N1CCOCC1	Pemphigus Ab inh 87 (no result: NS3 helicase inh)
CCCS(=O)(=O)NC(=O)C1(C)CCN(C(=O)c2cc(C)on2)C1 (stereo not given)	none (no result: NS3 helicase inh, Pemphigus Ab inh)
CCSC1=C(C#N)C(c2cccc(O)c2)CC(=O)N1 (stereo not given)	none
O=C(NCCCCCCNC(=O)OCCO)OCCO	none
O=S(=O)(Cc1ccc(Cl)cc1)N1CCN(c2ncccn2)CC1	none (no result: Pemphigus Ab inh)
COC(=O)C1=C(C)N(C2CCCCC2)C(=O)/C1=C\c1cccs1	UHRF1 MBD2 ctr 53
CCOc1ccc(/C=C/C2=Cc3c(sc(NC(=O)CSc4n[nH]c(N)n4)c3C#N)C(C)(C)C2)cc1	Pemphigus Ab inh 81
COc1cc(C2C(C#N)=C(N)OC3=C2C(=O)CC(C)(C)C3)cc2c1OCO2 (stereo not given)	UHRF1 MBD2 ctr 29.7 (no result: NS3 helicase inh)
O=C(O)CCN(Cc1ccccc1)S(=O)(=O)c1ccccc1Cl	UHRF1 MBD2 ctr 22 (no result: Pemphigus Ab inh)
COc1ccc(C(=O)Nc2ccc(Oc3ncnc4sc(-c5ccccc5)cc34)cc2)cc1OC	Pemphigus Ab inh -207.3
S=C1NCN(C2CCCCC2)CN1c1ccccc1	none
CCOc1ccc(NC(=O)c2ccc(CNc3c(NC4CCCCC4)c(=O)c3=O)cc2)cc1	DNMT1 inh 55.7
CCOC(=O)c1sc(=NC(=O)c2ccccc2Br)n(C)c1C	Pemphigus Ab inh 68
O=C(O)/C(=C\c1ccc(Cl)c([N+](=O)[O-])c1)c1ccc(S(=O)(=O)N2CCCC2)s1	DNMT1 inh 72.3 (no result: NS3 helicase inh)
Cn1nc(CC(=O)NCc2cccc3ccccc23)c2ccccc2c1=O	none
COc1ccc(NC(=O)C2CCCN(S(=O)(=O)c3cccnc3)C2)c(OC)c1 (stereo not given)	none
O=C(O)CCNC1CCCCC1	none
COCCNC(=O)CSc1ccc(Cl)cc1	none
CCN(CC(=O)Nc1ccc(OC)cc1)C(=O)c1ccc(NS(=O)(=O)c2ccc(C(C)=O)cc2)cc1	UHRF1 MBD2 ctr 23 (no result: NS3 helicase inh)
COc1ccc(Nc2nc(C)cc(C)c2C#N)cc1OC	Pemphigus Ab inh 12
CCOc1ncccc1C(=O)N1CCN(C(=O)c2ccccc2)CC1	UHRF1 MBD2 ctr 21.0 (no result: Pemphigus Ab inh)
Cc1nc(C(F)(F)F)ccc1C(=O)NCC(O)c1ccccc1 (stereo not given)	UHRF1 MBD2 ctr 45.9
CCOCCCNC(=O)Cn1cc2c(n1)-c1c(oc(C(=O)N3CCCC3)c1C)CC2	none (no result: NS3 helicase inh)
O=C(O)COc1ccc(/C=N/n2c(COc3ccccc3)nc3ccccc3c2=O)cc1	SUMO1-SIM PPI 57.3
CCn1ncc(NC(=S)NCCc2ccccc2)c1C(N)=O	none
CCCc1c(O)nc(SCCN(CCC)CCC)[nH]c1=O	none
CCCCCNC(=O)C(c1ccc(C(F)(F)F)cc1)n1c(=O)c(-c2ccco2)nc2ccccc21 (stereo not given)	UHRF1 MBD2 ctr 21 (no result: NS3 helicase inh, DNMT1 inh, Pemphigus Ab inh)
O=C(/C=C\c1ccccc1)NCC(=O)N/N=C/c1ccc(O)cc1O	none (no result: UHRF1 MBD2 ctr, MBD2 DNA inh)
O=C(NCCSc1c[nH]c2ccccc12)c1c(F)cccc1F	none
CC12CC(c3ccccc3O1)N(C(=O)c1ccco1)C(=S)N2c1ccccc1 (stereo not given)	none
CCOC(=O)C1=C(C)N=c2sc(=Cc3ccc(OCC(=O)O)cc3)c(=O)n2C1c1ccc(SC)cc1 (stereo not given)	DNMT1 inh 89, SUMO1-SIM PPI 107 (no result: NS3 helicase inh, Pemphigus Ab inh)
Cc1cc(C)c(NC(=O)C(=O)NCc2ccco2)c(C)c1	none (no result: UHRF1 MBD2 ctr, MBD2 DNA inh)
